ChEMBL document CHEMBL4033667, “Design, synthesis, and identification of a novel napthalamide-isoselenocyanate compound NISC-6 as a dual Topoisomerase-IIα and Akt pathway inhibitor, and evaluation of its anti-melanoma activity” (Eur J Med Chem, 2017)
Calls of active or inactive are those of the source. No cut-off for these calls is given here.

What was measured:
[1] = tested on: UACC-903; experiment: Antiproliferative activity against human UACC-903 cells harboring BRAF V600E mutant after 24 hrs by MTT assay; type: functional, cell-based; conditions: UACC-903, 24 h
Procedure, shortened: (§1)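 MTT viability in melanoma lines grown in DMEM with 10% FBS and pen/strep at 37 °C, 5% CO2. 3000 cells/well, settled overnight, then exposed to compound (0 to 50 µM) in triplicate for 24, 48 or 72 h. MTT (5.0 mg/mL solution) added 3 h before termination. IC50 from non-linear regression (variable slope), mean ± SD.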

[2] = tested on: UACC-903; experiment: Antiproliferative activity against human UACC-903 cells harboring BRAF V600E mutant after 48 hrs by MTT assay; type: functional, cell-based; conditions: UACC-903, 48 h; procedure, shortened: as §1
[3] = tested on: UACC-903; experiment: Antiproliferative activity against human UACC-903 cells harboring BRAF V600E mutant after 72 hrs by MTT assay; type: functional, cell-based; conditions: UACC-903, 72 h; procedure, shortened: as §1
[4] = Antiproliferative activity against human 1205 Lu cells harboring BRAF V600E mutant after 24 hrs by MTT assay; type: functional, cell-based; procedure, shortened: as §1
[5] = Antiproliferative activity against human 1205 Lu cells harboring BRAF V600E mutant after 48 hrs by MTT assay; type: functional, cell-based; procedure, shortened: as §1
[6] = Antiproliferative activity against human 1205 Lu cells harboring BRAF V600E mutant after 72 hrs by MTT assay; type: functional, cell-based; procedure, shortened: as §1
[7] = Antiproliferative activity against human A375M cells harboring BRAF V600E mutant after 24 hrs by MTT assay; type: functional, cell-based; procedure, shortened: as §1
[8] = Antiproliferative activity against human A375M cells harboring BRAF V600E mutant after 48 hrs by MTT assay; type: functional, cell-based; procedure, shortened: as §1
[9] = Antiproliferative activity against human A375M cells harboring BRAF V600E mutant after 72 hrs by MTT assay; type: functional, cell-based; procedure, shortened: as §1
[10] = tested on: CHL-1; experiment: Antiproliferative activity against human CHL-1 cells harboring wild type BRAF after 24 hrs by MTT assay; type: functional, cell-based; conditions: CHL-1, 24 h; procedure, shortened: as §1
[11] = tested on: CHL-1; experiment: Antiproliferative activity against human CHL-1 cells harboring wild type BRAF after 48 hrs by MTT assay; type: functional, cell-based; conditions: CHL-1, 48 h; procedure, shortened: as §1
[12] = tested on: CHL-1; experiment: Antiproliferative activity against human CHL-1 cells harboring wild type BRAF after 72 hrs by MTT assay; type: functional, cell-based; conditions: CHL-1, 72 h; procedure, shortened: as §1
[13] = tested on: NHDF; experiment: Cytotoxicity against human NHDF cells assessed as reduction in cell viability at 2.5 uM after 48 hrs by MTT assay; type: cell-based
Procedure, shortened: (§2)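 nHDF normal fibroblasts grown in serum-free fibroblast basal medium with growth kit and pen/strep/amphotericin B. Treated 48 h at set concentrations, with viability read by MTT assay.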

[14] = tested on: NHDF; experiment: Cytotoxicity against human NHDF cells assessed as reduction in cell viability at 5 uM after 48 hrs by MTT assay; type: cell-based; procedure, shortened: as §2
[15] = target: DNA topoisomerase 2-alpha (Homo sapiens) (UniProt P11388); experiment: Inhibition of human DNA topoisomerase 2alpha assessed as decrease in relaxation of supercoiled pBR322 DNA at 0.5 to 5 uM after 1 hr by ethidium bromide staining-based agarose gel electrophoresis
Procedure, shortened: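 Kit-based relaxation assay: supercoiled plasmid DNA with 4 units of human Topo-IIα in assay buffer plus test agent or DMSO at 37 °C (1 h in legend, 30 min in methods). Stopped with 10% SDS, then proteinase K 15 min at 37 °C. Run on 1% agarose 1-2 h, ethidium bromide 2 h, destain 15 min in TAE, UV imaging.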

DNA topoisomerase 2-alpha (Homo sapiens), sequence (P11388 whole entry): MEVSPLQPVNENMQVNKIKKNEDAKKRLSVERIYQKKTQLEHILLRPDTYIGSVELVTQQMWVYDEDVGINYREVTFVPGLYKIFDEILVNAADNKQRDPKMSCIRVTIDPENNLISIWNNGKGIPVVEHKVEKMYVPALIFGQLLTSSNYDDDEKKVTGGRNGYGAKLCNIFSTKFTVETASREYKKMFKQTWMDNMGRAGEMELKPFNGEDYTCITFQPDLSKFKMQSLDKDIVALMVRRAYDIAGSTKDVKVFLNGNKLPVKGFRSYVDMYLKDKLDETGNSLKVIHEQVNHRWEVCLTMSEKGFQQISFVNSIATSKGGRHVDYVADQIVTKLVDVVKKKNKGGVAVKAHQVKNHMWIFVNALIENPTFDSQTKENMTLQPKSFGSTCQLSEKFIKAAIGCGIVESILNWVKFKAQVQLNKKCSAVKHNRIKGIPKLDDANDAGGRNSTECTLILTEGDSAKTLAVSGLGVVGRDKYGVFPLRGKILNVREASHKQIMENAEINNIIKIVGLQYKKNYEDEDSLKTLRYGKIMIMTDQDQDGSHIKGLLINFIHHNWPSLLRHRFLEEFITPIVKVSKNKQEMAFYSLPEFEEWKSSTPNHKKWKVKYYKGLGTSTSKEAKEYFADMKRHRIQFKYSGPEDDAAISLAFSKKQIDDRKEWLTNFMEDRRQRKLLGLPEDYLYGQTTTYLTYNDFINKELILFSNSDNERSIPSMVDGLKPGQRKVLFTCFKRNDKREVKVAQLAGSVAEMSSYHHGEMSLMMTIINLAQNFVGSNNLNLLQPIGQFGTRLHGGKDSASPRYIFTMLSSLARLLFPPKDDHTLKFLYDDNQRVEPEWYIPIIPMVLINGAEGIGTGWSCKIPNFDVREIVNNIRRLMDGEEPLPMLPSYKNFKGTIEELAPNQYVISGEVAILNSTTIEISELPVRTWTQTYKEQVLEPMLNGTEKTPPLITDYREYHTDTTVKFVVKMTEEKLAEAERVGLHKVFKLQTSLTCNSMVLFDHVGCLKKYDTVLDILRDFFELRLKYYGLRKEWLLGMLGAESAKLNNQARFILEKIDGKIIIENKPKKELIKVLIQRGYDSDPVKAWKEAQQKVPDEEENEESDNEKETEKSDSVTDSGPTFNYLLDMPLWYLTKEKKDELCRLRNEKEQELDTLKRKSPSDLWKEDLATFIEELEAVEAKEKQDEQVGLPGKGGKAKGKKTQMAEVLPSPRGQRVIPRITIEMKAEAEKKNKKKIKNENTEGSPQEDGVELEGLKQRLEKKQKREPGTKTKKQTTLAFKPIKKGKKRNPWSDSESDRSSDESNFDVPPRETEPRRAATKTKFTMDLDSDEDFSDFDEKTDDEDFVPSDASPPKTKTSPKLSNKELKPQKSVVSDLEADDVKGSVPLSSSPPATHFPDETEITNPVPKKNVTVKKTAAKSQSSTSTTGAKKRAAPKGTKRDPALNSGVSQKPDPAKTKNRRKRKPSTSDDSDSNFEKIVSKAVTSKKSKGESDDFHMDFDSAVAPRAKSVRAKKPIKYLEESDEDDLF

| Compound | IC50 [1] [µM] | IC50 [2] [µM] | IC50 [3] [µM] | IC50 [4] [µM] | IC50 [5] [µM] | IC50 [6] [µM] | IC50 [7] [µM] | IC50 [8] [µM] | IC50 [9] [µM] | IC50 [10] [µM] | IC50 [11] [µM] | IC50 [12] [µM] | Activity [13] [%] | Activity [14] [%] | inhibition [15] |
| --- | --- | --- | --- | --- | --- | --- | --- | --- | --- | --- | --- | --- | --- | --- | --- |
| CN(C)CCN1C(=O)c2cccc3cc([N+](=O)[O-])cc(c23)C1=O [MITONAFIDE] | 11.4 | 0.8 | 0.5 | 11.1 | 0.9 | 0.6 | 3.8 | 1.5 | 1.3 | 2.8 | 0.9 | 0.5 | < 20 | < 20 | Active |
| O=C1c2cccc3cccc(c23)C(=O)N1CCN=C=[Se] | 6.3 | 5.5 | 5.9 | 11 | 10.7 | 9.4 | 9.7 | 7.8 | 8 | 6.3 | 6.8 | 7.6 |  |  |  |
| N=C(N)[Se]CCN1C(=O)c2cccc3cc([N+](=O)[O-])cc(c23)C1=O | > 50 | 18.1 | 14 | > 50 | > 50 | 39.6 | > 50 | > 50 | 25.8 | > 50 | 8.5 | 13.5 |  |  |  |
| COc1cc([C@@H]2c3cc4c(cc3[C@@H](O[C@@H]3O[C@@H]5CO[C@@H](C)O[C@H]5[C@H](O)[C@H]3O)[C@H]3COC(=O)[C@H]23)OCO4)cc(OC)c1O |  |  |  |  |  |  |  |  |  |  |  |  |  |  | Active |
| CCCS(=O)(=O)Nc1ccc(F)c(C(=O)c2c[nH]c3ncc(-c4ccc(Cl)cc4)cc23)c1F [VEMURAFENIB] | > 50 | 12.3 | 2.7 | > 50 | 7.6 | 2 | > 50 | 2.05 | 0.5 | > 50 | 20 | 12.7 |  |  |  |
